The text below walks through data of the EternaBench riboswitch data.

In this data set the test system is MS2 coat protein. Briefly: apparent Kd, MS2 coat protein; higher = weaker binding; RNA-MaP array; FMN 200 µM where present. The method in brief: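 Stalled E. coli RNA polymerase transcribed the designs on Illumina sequencing-chip clusters. SNAP-549-labelled MS2 coat protein was titrated from 0.7 or 1.5 nM, doubling to 3 µM, without and then with constant ligand, in 100 mM Tris-HCl pH 7.5, 80 mM KCl, 4 mM MgCl2, BSA, DTT, yeast tRNA and Tween-20. Per-cluster binding curves were fitted to green signal normalised to red-channel RNA signal and control-cluster median Fmax. The apparent Kd is the median of the filtered fits.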

[1] abbreviates: designed as: OFF switch for flavin mononucleotide, no ligand.
[2] abbreviates: ligand present: flavin mononucleotide, designed as: OFF switch for flavin mononucleotide.
The mark [3] stands for this setting: designed as: ON switch for flavin mononucleotide, no ligand.
Setting [4] is: ligand present: flavin mononucleotide, designed as: ON switch for flavin mononucleotide.

As a reminder, the apparent Kd is a dissociation constant that holds for the conditions of the assay. For “AUAAACCAAGGAUAUACAUGAGGAUCACCCAUGUUCCCUUGAACCCAGGGUAUGCAAUGUAGAAGGUGGGAAAC”, the “apparent Kd” value under setting [1] came to 20 nM and the “apparent Kd” value under setting [2] turned out to be 29.5 nM.

Take “AAAGCUCAGAUAGGAUAUAUAGGAUAACUUAAGACCUAACAUGAGGAUCACCCAUGUGAUUAUUCGUAGAAGGAUCAUUGAACC”: the “apparent Kd” value was found to be 195 nM under setting [3] and 209 nM under setting [4].

In the case of “AUACUCAUGUAAGGAUAUGCAGCCGUUUCGGCUGCAGAAGGUACUAUAAUACAUGAGGAUCACCCAUGUCUCUCGCCUUGCGAG”, the “apparent Kd” value under setting [3] came out at 710 nM and the “apparent Kd” value under setting [4] was found to be 89.7 nM.

As to “AGUAGAUCAGGAUAUACAUGAAAGAUCAAAAUGUCACUACUACAUGAGGAUCACCCAUGUAGAAGGGAUCUACA”, the “apparent Kd” value amounted to 52.9 nM under setting [1] and 36.7 nM under setting [2].

Turning to “GGAUUACAUGAGGAUCACCCAUGUGAGGAUAUCGAUGUCCUGUGUGGAGUGCGGGACUCGAGAAGGCACUUGGA”, the “apparent Kd” value runs as follows: under setting [1], 43.8 nM; under setting [2], 219 nM.

On to “CAACGUGGAGGAUAUUAGCGAGACAACAUGAGGAUCACCCAUGUGGUACUCAUCUCCUCCUGAGAAGGCUACGCCC”, for which the “apparent Kd” value was determined as 11.8 nM under setting [1] and 12.3 nM under setting [2].

Consider “CCAUAUAAAUAAGGAUAUUAAGUUGAUUAUCCUCAAACAUGAGGAUCACCCAUGUAUAGUCUUAUUAAGAAGGUAUAGUGUUGG”, for which the “apparent Kd” value was 608 nM under setting [3] and 545 nM under setting [4].

On to “GUGUACAGAGGAUAUAUAUGAGCAUGGAAACAUGCAUCUUCACAUGAGGAUCACCCAUGUAGAAGGCUGUACAC”, for which the “apparent Kd” value turned out to be 15.7 nM under setting [1] and 49.2 nM under setting [2].

Take “GGAUAGGACAGAGGAUAUACGUGCUAGAGAUACUAGCAGAAUUUCCUCACAUGAGGAUCACCCAUGUAGAAGGCUGUCCUAUCG”: the “apparent Kd” value runs as follows: under setting [1], 12.2 nM; under setting [2], 216 nM.

Consider “UCCACUACUGAGAAGGGAUACAUAUAAUUCUAGUCAGGAUAUCGAUACAGUGCAGCAUGAGGACAUGAGGAUCACCCAUGUAUU”, for which the “apparent Kd” value was determined as 18.9 nM under setting [3] and 16 nM under setting [4].

For the sequence “UCCGCUAUCUAGAAGGAUAUGCGUAUAUAAACAUGAGGAUCACCCAUGUACCGGCGAAAACCGGUGCAGAAGGUUUAGCUAGUGA”, the “apparent Kd” value is 431 nM under setting [3] and 65.7 nM under setting [4].

On to “UCAUAUAUACAAGGAUAUCAAUUAUUUACACAUCCUACAUGAGGAUCACCCAUGUUUUAAUAUAUUGAGAAGGUGUAAUGUCGG”, for which the “apparent Kd” value under setting [3] amounted to 24.9 nM and the “apparent Kd” value under setting [4] was 31.9 nM.

Regarding “GGUACUCAAAGAGUACCAAAACGAACAUGAGGAUCACCCAUGUAGGAUAUGCUACUCAAAGAGUAGCAGAAGGACAUGUGCCUA”, the “apparent Kd” value under setting [2] was 122 nM.

As to “AUAAAACAUGAGGAUCACCCAUGUAAGGAUAUGCGAAAAUAAAAUAAAAUAAAAUAAAGCAGAAGGUACAAAAA”, the “apparent Kd” value by setting is: under setting [1], 51 nM; under setting [2], 59.6 nM.

For the sequence “UUUGGGUGGCUGGAGGAUAUUCUAGUGGUUACAUGAGGAUCACCCAUGUGUCGCGCGGUUCGCGAGGAGAAGGCUGGCGGCCGUU”, the “apparent Kd” value by setting is: under setting [3], 166 nM; under setting [4], 46.2 nM.

In the case of “GUCUUGUCAGGAUAUCUUACAUAACAAUCGUAGUUACAAUUGGAGAAGGGACAUGAGGAUCACCCAUGUUAGCG”, the “apparent Kd” value turned out to be 32.9 nM under setting [1] and 36 nM under setting [2].

Take “UUCAUCAAUGAAGGAUAUCUAUAUCCAACAUGAGGAUCACCCAUGUUGAGGAUCACCCAUGUAAAGGAGAAGGUUAAUAUAACU”: the “apparent Kd” value was 35.9 nM under setting [3] and 31.4 nM under setting [4].

Consider “GUCAGCUCGUGAGGAUAUACAUGUGCUGGAAACAGCAUUAAAUUUUUCACAUGAGGAUCACCCAUGUAGAAGGCACGAGCUGAU”, for which the “apparent Kd” value runs as follows: under setting [1], 17.3 nM; under setting [2], 39.1 nM.

As to “UUUAUAAAUUAGAAGGCGUGAUAAAAUACAAUAAACAUGAGGAUCACCCAUGUGUACCCAUGUUAUGAGGAUAUAGUCAUAUAU”, the “apparent Kd” value by setting is: under setting [3], 462 nM; under setting [4], 377 nM.

On to “CGAUGGUAGACAGGAUAUCGACCGGGAUACUAUGAAGACUAUAAACACAUGAGGAUCACCCAUGUCGAGAAGGGUCUCACAGCG”, for which the “apparent Kd” value under setting [1] stood at 37.1 nM and the “apparent Kd” value under setting [2] is 60.9 nM.

On to “UUAUUAUAUGUAGGAUAUGCAUAUUAUUAUUAUGCAGAAGGACAUGAGGAUCACCCAUGUAUAUUAUUAUUAUAUAUUAUAUGU”, for which the “apparent Kd” value is, setting by setting: under setting [1], 41.2 nM; under setting [2], 86.1 nM.

For the sequence “CCAUUUCAGUAAGGAUAUAUAAACAUGACGAUACAUGAGGAUCACCCAUGUGUAGAAGGUACUAAUACAUAUAAUGCAAUGUUC”, the “apparent Kd” value is, setting by setting: under setting [1], 16.6 nM; under setting [2], 15.7 nM.

For “GUCGGAAACGACAAAAGUAGCAUACGAGAAGGCUGAUCCACGACAUGAGGAUCACCCAUGUAGUUAGAGGAUAUUGGAUGCUAC”, the “apparent Kd” value stood at 61.6 nM under setting [3] and 12.9 nM under setting [4].

With “GAUCCACAUGAGGAUCACCCAUGUGAGGAUAUGAUACUAUGUACUUCGGUACAUAGUAUCAGAAGGCAUAUGAA”, the “apparent Kd” value under setting [1] was found to be 42 nM and the “apparent Kd” value under setting [2] came to 196 nM.

For “CAAUUGGCACAGAAGGGUGACAUGAGGAUCACCCAUGUAGCGUGGCAUUCAGGAGGAGCCACGCCACAGGAUAUGUGCGGGCAC”, the “apparent Kd” value reads like this: under setting [3], 107 nM; under setting [4], 155 nM.

As for “UGUUGAUAGCAGAAGGACAUGAGGAUCACCCAUGUACGGAUACAAAUAUAUGUAGGAUAUGCUAUUGACUAAGAGUGAGCGUUC”, the “apparent Kd” value under setting [1] turned out to be 5.78 nM and the “apparent Kd” value under setting [2] was 7.87 nM.

Consider “AAUAUAAGAGCUGGUACUCAAAGAACAUGAGGAUCACCCAUGUAGGAUAUCAGCACGAUAAGUGCUGAGAAGGACAUCCAGCUC”, for which the “apparent Kd” value is, setting by setting: under setting [1], 15.8 nM; under setting [2], 15.9 nM.

For “CGAAUACGCGUGAGGAUAUCGUUCGAAUAUUGCGAUGAGAAGGCACAUGAGGAUCACCCAUGUAGGUAUCCUGG”, the “apparent Kd” value under setting [1] stood at 73.2 nM and the “apparent Kd” value under setting [2] was 120 nM.

In the case of “CAUGUGUAAGGAUAUGACAAUGGUAUCUUCGGAUACCAUUGUCAGAAGGUACAUGAGGAUCACCCAUGUACAUC”, the “apparent Kd” value is, setting by setting: under setting [1], 14.3 nM; under setting [2], 16.8 nM.

As for “UAUGUGUGAGGAUAUGGUAAAGAUAAGAUGAUGAAAGAACUCCAGAAGGCACAUGAGGAUCACCCAUGUAGAUA”, the “apparent Kd” value is 22.8 nM under setting [1] and 45.6 nM under setting [2].

Take “UUAAGCAAGGAGAAGGCCCAGGUGGGCCAUCACAUGAGGAUCACCCAUGUGGGAGGAUAUCCGGGCCCACGCUUAUCCGCGGGC”: the “apparent Kd” value reads like this: under setting [1], 7.6 nM; under setting [2], 12.6 nM.

For the sequence “GGACAUCCCACAGGAUAUGCUGGACUUUGUCCAGCAGAAGGGUGAACAUGAGGAUCACCCAUGUAUAGGAUGUCCAUAUUUAAU”, the “apparent Kd” value is, setting by setting: under setting [3], 963 nM; under setting [4], 128 nM.

As to “UUUUUAUUUAUAGGAUAUGGAAACAUGAGGAUCACCCAUGUAUGAUAAGAUAAAUUAUGAUAUAGCCAGAAGGAUAUUAUUUUU”, the “apparent Kd” value under setting [3] is 28.5 nM and the “apparent Kd” value under setting [4] was 35.9 nM.

For the sequence “GUCAGACGAGGAUAUAGAUUUAAGUACAUGAGGAUCACCCAUGUACACAUGUAUUUAGAUUUAGAAGGCGUCUGAC”, the “apparent Kd” value worked out at 594 nM under setting [1] and 700 nM under setting [2].

Consider “UGUCUCAGAGGAUAUACAGGUGUAGAUCCUUUAGACCCUUGACAUGAGGAUCACCCAUGUAGAAGGCUGCAGAC”, for which the “apparent Kd” value runs as follows: under setting [1], 69.4 nM; under setting [2], 26.4 nM.

“UCACGGGUUUGAGGAUAUAUAUUUAUUAUUUUAAUAGAAGGCAAAGAGAUAGUUUUUUCACUAUACAUGAGGAUCACCCAUGUU”: the “apparent Kd” value by setting is: under setting [1], 41.5 nM; under setting [2], 36 nM.

Regarding “UGCGCUGAGGGAGGAUAUGACAUGAGGAUCACCCAUGUGGUAGGUUUCUUGUCAGAAGGCCCGCAUGUACCGAAUUAGGUUCGU”, the “apparent Kd” value under setting [1] was found to be 112 nM and the “apparent Kd” value under setting [2] came out at 18.3 nM.

For the sequence “AAUUCGUCAGGAUAUGCAUGUAAUUGUUACAUUUCGCCGUUGCAGAAGGGACAUGAGGAUCACCCAUGUAAGUC”, the “apparent Kd” value reads like this: under setting [1], 32.8 nM; under setting [2], 34.9 nM.

With “GGAUUACAUGAGGAUCACCCAUGUGAGGAUAUCGAUGUCCUGGGUGGAGUGCGGGACUCGAGAAGGCACUUGGA”, the “apparent Kd” value runs as follows: under setting [1], 60.5 nM; under setting [2], 229 nM.

“AGAUGGCGAGGAUAUACAUGAGGAUCACCCAUGUGAAGAAGAAUAGUGAGGAAGAAAAGUAGAAGGCGCUGUCA”: the “apparent Kd” value runs as follows: under setting [1], 53.6 nM; under setting [2], 180 nM.

For the sequence “CACAUUUUAACAGGAUAUGUAAGGUUGUUUAUUAUUGCAUUUACAAUUAUUACAGAAGGGUUAUACAUGAGGAUCACCCAUGUG”, the “apparent Kd” value was 15.3 nM under setting [3] and 15.5 nM under setting [4].

In the case of “UUGGACGUCGUACGAUAUGUAGGAUAUUCCUACAUGAGGAUCACCCAUGUUGACAUGGAAGAAGGACAGAAGGACGAUGUCCAU”, the “apparent Kd” value runs as follows: under setting [3], 151 nM; under setting [4], 5.61 nM.

For “ACGGUGGUCACAGGAUAUCCAGCCCGCGUGCCUGGAGAAGGGUGACUCAGAACCACAUGAGGAUCACCCAUGUGCCUUGCCGUA”, the “apparent Kd” value under setting [3] was 140 nM and the “apparent Kd” value under setting [4] came out at 33.4 nM.

“CGUUUGUGGCAACUAUCCUCACAUGAGGAUCACCCAUGUAGGGAGGAUAUGCAUUUAAAGAAGUGGCAGAAGGCCCUACACGAA”: the “apparent Kd” value under setting [1] came to 101 nM and the “apparent Kd” value under setting [2] was found to be 89.5 nM.

Turning to “GCCCGAACCACAGGAUAUCCCAAUGUUUUACAGGGAGAAGGGUGAGAGUAUGACAUGAGGAUCACCCAUGUUGUUCGGGUGGAA”, the “apparent Kd” value by setting is: under setting [3], 709 nM; under setting [4], 227 nM.

Regarding “AAGAUACAUGAGGAUCACCCAUGUCGAGAGAGACGAGGAUAUCUGAAUCGAUUAGAUUACGGAGAAGGCGUGAAAA”, the “apparent Kd” value is, setting by setting: under setting [3], 31.5 nM; under setting [4], 25.6 nM.

Consider “GGGUGACUAGGAUAUACAUGAGGAUCACCCAUGUGUACUGGACCUGGGUAGUCUUGGAGUAGAAGGAGUAGCUG”, for which the “apparent Kd” value by setting is: under setting [1], 85.3 nM; under setting [2], 127 nM.

For “AAUGUGUGUGGAGGAUAUAUAACAUGACAACAAACACAUACAUGAGGAUCACCCAUGUCCCAUGUAUAGAAGGCCAUAUAUAUA”, the “apparent Kd” value runs as follows: under setting [3], 662 nM; under setting [4], 618 nM.
